IC50 and Activity data for 16 compounds are collected here from ChEMBL document CHEMBL1152486, “Synthesis and antitumor activity of optically active thiourea and their 2-aminobenzothiazole derivatives: a novel class of anticancer agents” (Eur J Med Chem, 2009).

Format in all cases: functional, cell-based
The subject of experiment [1] is HeLa. The experiment is described as follows: Cytotoxicity against human HeLa cells after 24 hrs by MTT assay. Put shortly:
(§1)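 Standard MTT, 24 h exposure. Cells plated at 10^4/well and allowed 24 h to attach, then exposed to 1–100 μM compound (dissolved in 0.1% DMSO, diluted in medium; vehicle controls 0.1% DMSO). MTT 1 mg/ml for 4 h at 37 °C, formazan dissolved in DMSO, absorbance read at 540 nm. IC50 taken as concentration giving 50% growth inhibition; triplicate.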

Experiment [2] in a line: Cytotoxicity against mouse EAC after 24 hrs by MTT assay. To be noted: Ehrlich. Put shortly:
as §1

Experiment [3] concerns MCF7. The experiment is described as follows: Cytotoxicity against human MCF7 cells after 24 hrs by MTT assay. Put shortly: as §1
The subject of experiment [4] is MCF7. The experiment is described as follows: DNA damaging activity in human MCF7 cells assessed as increase in tail moment after 24 hrs by alkaline comet assay. Put shortly:
(§2)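 Alkaline comet assay in MCF-7 after 24 h exposure to 5–50 μM. About 20,000 cells embedded in 0.75% low-melt agarose over a 1.5% agarose layer. Alkaline unwinding 1 h, then electrophoresis at pH 13 for 20 min, 16 V. Ethidium bromide staining; ~50 cells scored per slide, two slides per concentration; means ± SEM.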

For experiment [5], the system named is MCF7. The experiment is described as follows: DNA damaging activity in human MCF7 cells assessed as tail DNA content after 24 hrs by alkaline comet assay. Put shortly:
as §2

Experiment [6] concerns MCF7. The experiment in a line: DNA damaging activity in human MCF7 cells assessed as olive tail moment after 24 hrs by alkaline comet assay. Put shortly:
as §2

Experiment [7] deals with MCF7. The experiment in a line: Cytotoxicity against human MCF7 cells after 48 hrs by MTT assay. Conditions: MCF7, 48 h; call rule not given here. Put shortly: (§3)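 MCF-7 time-course MTT. Cells seeded at 5 × 10^3/well and exposed to 1–50 μM compound. Percentage cytotoxicity and IC50 determined at 24, 48 and 72 h of drug incubation. MTT read-out at 540 nm after formazan solubilization in DMSO.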
For experiment [8], the system named is MCF7. The experiment in a line: Cytotoxicity against human MCF7 cells after 72 hrs by MTT assay. Conditions: MCF7, 72 h. Put shortly: as §3
Experiment [9] concerns MCF7. The experiment is described as follows: Cytotoxicity against human MCF7 cells by MTT assay. Put shortly:
as §3

The test system of experiment [10] is MCF7. The experiment is described as follows: DNA damaging activity in human MCF7 cells assessed as elongated tail length after 24 hrs by alkaline comet assay. Put shortly:
as §2

Consider `COc1ccc([C@@H](C)NC(=S)Nc2ccc(F)c(Cl)c2)cc1`, for which the 50% inhibitory concentration (IC50) is 77.5 µM in experiment [1], 45.6 µM in experiment [2] and “Dose-dependent effect” in [3].
With `CCC(Nc1nc2cc(Cl)c(F)cc2s1)c1ccccc1` (single isomer, unassigned), the IC50 is 53.3 µM in experiment [1], 32.2 µM in experiment [2] and “Dose-dependent effect” in experiment [3].
Consider `CC(Nc1nc2cc(Cl)c(F)cc2s1)c1ccc(F)cc1` (single isomer, unassigned), for which the IC50 in experiment [1] is 61.9 µM; in [2], 35.4 µM; in [3], “Dose-dependent effect”.
Consider `C[C@@H](NC(=S)Nc1ccc(F)c(Cl)c1)c1ccc(F)cc1`, for which the results for the IC50 in experiment [1], in [2] and in experiment [3] were 71.4 µM, 29.9 µM and “Dose-dependent effect”, respectively.
Consider `C[C@@H](NC(=S)Nc1ccc(F)c(Cl)c1)c1ccc(Cl)cc1`, for which the Activity entry in experiment [4], in [5], in experiment [6] and in [10] was “Dose-dependent effect” in each case. Moreover, the IC50 in [7] was 16.3 µM; in [1] it was 43 µM; in experiment [2], 17.3 µM; in experiment [8] it was 11.4 µM; in experiment [9], “tde”; in experiment [3], “Dose-dependent effect”.
As for `C[C@@H](Nc1nc2cc(Cl)c(F)cc2s1)c1ccc(Cl)cc1`, the IC50 in experiment [1] was 69.7 µM; in [2], 25.5 µM; in [3], “Dose-dependent effect”.
Turning to `COc1ccc(C(C)Nc2nc3cc(Cl)c(F)cc3s2)cc1` (single isomer, unassigned), the IC50 is 75.4 µM in experiment [2] and “Dose-dependent effect” in experiment [3].
`Fc1ccc(NC(=S)NC2CCCCC2OCc2ccccc2)cc1Cl` (stereo not drawn): the IC50 in experiment [7] was 12.8 µM; in [1], 33.8 µM; in [2], 10.6 µM; in [8] it was 8.61 µM; in experiment [9] (TDE = time-dependent effect) it was “tde”; in [3] it was “Dose-dependent effect”.
With `CCCCCC[C@@H](C)NC(=S)Nc1ccc(F)c(Cl)c1`, the IC50 in experiment [1] was 49.1 µM; in experiment [2] it was 25.5 µM; in experiment [3], “Dose-dependent effect”.
Consider `CC(Nc1nc2cc(Cl)c(F)cc2s1)C1CCCCC1` (single isomer, unassigned), for which the IC50 was 72.5 µM in experiment [1], 29.8 µM in experiment [2] and “Dose-dependent effect” in [3].
For `CC[C@@H](NC(=S)Nc1ccc(F)c(Cl)c1)c1ccccc1`, the 50% inhibitory concentration (IC50) in experiment [2] is 80.2 µM; in experiment [3] it was “Dose-dependent effect”.
For `Fc1cc2sc(N[C@@H]3CCCC[C@@H]3OCc3ccccc3)nc2cc1Cl`, the IC50 in experiment [1] is 60.8 µM; in experiment [2], 20.6 µM; in experiment [3], “Dose-dependent effect”.
With `C[C@@H](NC(=S)Nc1ccc(F)c(Cl)c1)c1ccccc1`, the IC50 is 66.2 µM in experiment [1], 23.6 µM in experiment [2] and “Dose-dependent effect” in experiment [3].
`CCCCCC[C@@H](C)Nc1nc2cc(Cl)c(F)cc2s1`: the IC50 in experiment [7] is 24.8 µM; in experiment [1], 48 µM; in experiment [2], 24.6 µM; in experiment [8], 15 µM; in [9] (TDE = time-dependent effect), “tde”; in experiment [3], “Dose-dependent effect”.
As for `CC(Nc1nc2cc(Cl)c(F)cc2s1)c1ccccc1` (single isomer, unassigned), the half-maximal inhibitory concentration (IC50) is 58.9 µM in [1], 36.6 µM in experiment [2] and “Dose-dependent effect” in experiment [3].
On to `COc1cccc2c1C(=O)c1c(O)c3c(c(O)c1C2=O)C[C@@](O)(C(=O)CO)C[C@@H]3O[C@H]1C[C@H](N)[C@H](O)[C@H](C)O1` [DOXORUBICIN], for which the IC50 in [2] is 4.18 µM; in experiment [3], “Dose-dependent effect”.
